Arbovirus anti – antivirals against arbovirus infection; actives 0.37% (n = 200,000); inhibition, % at 10 µM; AID 1251; arbovirus infection cell-based antiviral screen; in the data active = inhibition above about 30%
Yeast lifespan up – extends the lifespan of yeast; actives 0.68% (n = 130,000); inhibition of the nicotinamide effect, % at 10 µM; AID 775; S. cerevisiae growth with nicotinamide, OD615; deaD strain in restrictive glucose medium;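 active = inhibition above a set limit, placed 3 SD over the median of all compounds, cut at about 26% in these data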
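Assay system: engineered S. cerevisiae DeaD replicative-lifespan strain, galactose-grown log-phase cells; Buffer or medium: CSMM-D glucose medium, restrictive; Probe or stimulus: nicotinamide 1.5 mM; Compound: single dose 10 µM compound, 0.25% DMSO; Schedule: 4 h preincubation then 48 h treatment at 30 °C; Technique: OD615 measurement.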
Measles CPE – protection of cells from measles virus | Measles virus-infected cells, CPE protection, absorbance | AID 841 | actives 1.5% (n = 140,000) | protection (pct of control), % at 4 µM; in the data active = protection mostly above about 24%, no sharp cut-off; inactive = mostly below about 26%
Efa HMGR inh – inhibitors of class II HMG-CoA reductase from Enterococcus faecalis; AID 1066; actives 0.41% (n = 190,000); purified E. faecalis HMGR, NADPH absorbance 340 nm kinetic; inhibition, % at 10 µM;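 active = inhibition above a set limit, the median over all tested compounds plus 3 SD, cut at about 9.5% in these data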;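 note: enzyme runs in reverse so mevalonate oxidation gives rising NADPH absorbance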
Rad51 HR inh – Rad51 (human) homologous recombination inhibition | Q06609 | hRad51 DNA strand exchange, fluorescence dequenching | inhibition, % at 10 µM | actives 0.085% (n = 200,000);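 active = inhibition above 40% at the single screening dose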
Target sequence (Q06609 whole entry, looked up): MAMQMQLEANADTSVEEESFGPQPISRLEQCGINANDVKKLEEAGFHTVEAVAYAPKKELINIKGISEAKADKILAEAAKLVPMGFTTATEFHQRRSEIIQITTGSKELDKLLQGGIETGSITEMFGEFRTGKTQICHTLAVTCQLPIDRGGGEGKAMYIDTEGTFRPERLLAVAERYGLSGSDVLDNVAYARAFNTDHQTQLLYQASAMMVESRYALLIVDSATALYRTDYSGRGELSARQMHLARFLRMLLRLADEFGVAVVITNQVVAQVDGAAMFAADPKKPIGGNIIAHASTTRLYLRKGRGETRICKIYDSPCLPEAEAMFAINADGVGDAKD
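material = hRad51 filaments on single-stranded DNA | timing = filaments 15 min 37 °C, then compound 30 min | signal = FRET fluorescence dequenching, excitation 485 nm, emission 520 nm | benchmarks = control wells and blank wells on each plate | evaluation = percent inhibition relative to plate controls and blanks | compound = 10 µM final, single point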
BB579 growth dn – reduces growth of yeast BB579 in restrictive medium; S. cerevisiae BB579 growth, OD615, 48 h; inhibition, % at 10 µM; actives 0.51% (n = 140,000);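 active = inhibition above a set limit, 3 SD over the mean compound inhibition, cut at about 44% in these data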
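Material: Saccharomyces cerevisiae DeaD strain BB579, replicative lifespan model yeast; buffer or medium: CSMM-D restrictive synthetic medium containing dextrose (glucose); compound: 10 µM single dose, DMSO 0.25%; timing: 48 h compound exposure at 30 °C after 4 h preincubation; signal: turbidity as optical density at 615 nm; benchmarks: positive control amphotericin B 10 µg/mL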
A number is an active result; i = inactive; nt = no result shown. An excerpt weighted towards active compounds, which were near 2.4% of everything screened.

SMILES | Arbovirus anti | Yeast lifespan up | Measles CPE | Efa HMGR inh | Rad51 HR inh | BB579 growth dn
Cc1ccc(NC(=O)c2scc3c2CCCC3)cc1 | i | i | i | i | i | i
COc1ccc(OC)c(NC(=O)NNC(=O)CCCOc2ccc(Cl)cc2C)c1 | i | nt | nt | 16 | i | nt
COCc1cc(C)nc2sc(C(=O)NCCO)c(-n3cccc3)c12 | i | nt | nt | i | 44.8 | nt
COc1ccc2c(c1)OC1(C)CC2C(C(=O)c2ccccc2OC)C(=O)N1 (configuration not stated) | i | i | 31 | i | nt | i
O=C(CSc1nc(C2CCCCC2)n(-c2ccccc2)n1)NCC(F)(F)F | i | i | i | i | nt | i
Cc1ccc(C2C3=C(CCCC3=O)N=C3c4ccccc4C(=O)C32)cc1 (configuration not stated) | i | i | i | i | i | i
O=C(COc1ccc(Cl)cc1)NC1=NN(c2ccccc2)C(=O)C1 | i | i | i | i | i | 62
NS(=O)(=O)c1ccc(CCNCC(=O)N2CCC(Cc3ccccc3)CC2)cc1 | nt | nt | nt | nt | i | nt
COc1nccnc1NS(=O)(=O)c1ccc(NC(=S)NC(=O)c2ccc(F)cc2)cc1 | i | i | 34 | i | i | i
CCOC(=O)c1c(NC(=O)CSc2nc3ccccc3c(=O)n2-c2ccc(F)cc2)sc(C(C)=O)c1C | i | i | 33 | i | i | i
O=C(NCc1ccco1)c1c(O)c2cccc3c2n(c1=O)CCC3 | i | 47 | i | i | i | i
O=C(NC1CCCC1)C(c1ccncc1)N(C(=O)Cc1cccs1)c1ccccc1 (configuration not stated) | i | nt | nt | 10.4 | i | nt
CC(=O)Nc1ccc(C(=O)CSc2nnc(-c3ccc(O)cc3)n2CC2CCCO2)cc1 (configuration not stated) | i | 64 | i | i | i | i
CC(C)CSC1=NSC2=NC(=O)/C(=C\c3cccs3)C(=N)N12 | 48 | i | i | i | i | i
O=S1(=O)CCC(NC(=S)NCCNC(=S)NC2CCS(=O)(=O)C2)C1 (configuration not stated) | i | i | 27.6 | i | i | i
CCOc1ccc(C(=O)C(CN2CCOCC2)c2ccccc2)cc1 (configuration not stated) | i | 49 | i | i | nt | i
COc1ccc2ccc(=O)oc2c1 | i | i | i | 15 | i | i
O=C(c1scc2c1CCCC2)N1CCCCC1 | i | i | 36.0 | i | i | i
COc1ccc(CN(C(=O)c2oc3ccccc3c2C)C2CCS(=O)(=O)C2)cc1OC (configuration not stated) | 87 | i | i | i | i | i
CCn1ncc(/C=N/NC(=O)c2ccc3c(c2)OCO3)c1C | i | 119.6 | i | nt | i | i
Cc1oc(-c2ccccc2F)nc1CN1CCC(C(=O)NCCC2=CCCCC2)CC1 | i | i | 24 | i | i | i
CC(C)c1ccc(OCC(=O)Nc2cccc(C(=O)Nc3ccccc3C(=O)O)c2)cc1 | i | nt | nt | i | i | nt
O=c1c(OC2OC(CO)C(O)C(O)C2O)c(-c2ccc(O)c(O)c2)oc2cc(O)cc(O)c12 (configuration not stated) | i | i | i | 16 | i | i
CC1(C)Cc2nc3sc4c(N(CCO)CCO)ncnc4c3cc2CO1 | i | i | i | i | i | i
Cc1noc(C)c1S(=O)(=O)N1CCC(C(=O)NCCN2CCC(C)CC2)CC1 | i | i | i | 11 | i | i
SMILES | Arbovirus anti | Yeast lifespan up | Measles CPE | Efa HMGR inh | Rad51 HR inh | BB579 growth dn
CNc1nc(-c2ccc3c(c2)CCN3C(=O)c2ccccc2C)cs1 | i | nt | nt | i | i | nt
COC(=O)c1cc(-c2ccccc2)c2c(=O)n(C)c(=O)n(C)c2n1 | i | nt | nt | i | i | nt
CCC(C)[C@H](NC(=O)Nc1ccccc1F)C(=O)O (some centres not stated) | nt | nt | nt | nt | i | nt
Cc1ccc(-c2cc(-c3ccccc3C)[nH]n2)c(O)c1 | i | nt | i | i | i | 100
CCNC(=O)NC(=O)CSc1nc2ccccc2n1CCOC | i | i | i | i | i | i
Cc1noc(C)c1-c1nc(CS(=O)(=O)c2ccccc2)no1 | nt | nt | nt | nt | i | nt
CCOC(=O)C1=C(C)NC(=S)NC1c1ccsc1 (configuration not stated) | i | nt | nt | i | i | nt
Cc1ccc(C(=O)/C=C\C(=O)c2ccc(C)cc2)cc1 | i | 65 | i | i | i | i
Cn1c2ccccc2c(=O)c2c(=O)n(C3CCCCC3)c(-c3cccs3)nc21 | i | i | i | i | i | i
O=C(Nc1ccc2nc[nH]c2c1)c1ccco1 | i | i | 52.7 | i | i | i
Cn1c(N)c(S(=O)(=O)N2CCN(Cc3ccccc3)CC2)c(=O)n(C)c1=O | i | nt | nt | i | i | nt
Cc1cccc(NC(=S)NCCN2CCOCC2)c1C | i | i | 38.9 | i | i | i
CCOCCCNC(=S)NCCNc1nc2ccc(C)cc2cc1C#N | i | i | 55 | i | i | i
COC(=O)CCS(=O)(=O)c1nc(-c2ccccc2)cc(C(F)(F)F)n1 | i | 76.8 | i | i | i | i
Cc1c(C(=O)O)c2cc(O)ccc2n1-c1ccccc1 | i | i | i | i | i | i
Cc1sc(NC(=O)Cc2ccc3c(c2)OCO3)nc1-c1ccc2c(c1)CCN2C(=O)c1cccc(F)c1 | i | i | 53 | i | nt | i
O=S(Cc1ccc(Br)cc1)Cc1nnc(SCc2ccc(Br)cc2)n1-c1ccccc1 (configuration not stated) | i | i | i | i | nt | i
NC(=O)N/N=C\c1cc(Br)ccc1O | i | i | i | i | i | i
CCOC(=O)C1C(c2ccccc2)C(C(=O)OCC)C1c1ccccc1 (configuration not stated) | i | nt | i | i | i | i
CC(Sc1cnccn1)C(=O)O (configuration not stated) | i | nt | nt | i | i | nt
O=C(Nc1nc2ccccc2s1)c1cc(-c2ccccc2)nn1-c1ccccc1 | 49.5 | i | i | i | i | i
c1ccc(N(c2ccccc2)c2nc(-n3ccnc3)nc(-n3ccnc3)n2)cc1 | i | i | i | i | i | 92
CCC(CC)c1nn2c(N)c(/C=C3\C=Nc4ccccc43)c(=O)nc2s1 | nt | nt | nt | nt | i | nt
CCOC(=O)Nc1ccc2c(c1)N(C(=O)N1CCN(C)CC1)c1ccccc1CC2 | i | nt | nt | 13 | i | nt
COCCOC(=O)C1=C(C)N(Cc2ccccc2)C(=O)NC1c1ccc(OC)cc1 (configuration not stated) | i | i | 52 | i | i | i
COc1ccc([N+](=O)[O-])cc1NC(=O)C(C)Sc1nc(C)c(C)c(C)n1 (configuration not stated) | i | i | i | i | i | i
CCN(CC)C(=O)c1cnn(-c2ccccc2)c1NC(=O)c1ccco1 | i | i | i | i | i | i
CC1=C(C(=O)OCc2ccccc2)C(c2ccc(C#N)cc2)NC(=O)N1CCCC(=O)O (configuration not stated) | i | i | 31 | i | i | i
